Shown are actives, neighbours in structure and some others; about 2.1% of the full set was active somewhere.
CFTR F508del cor: CFTR F508del correction in bronchial cells; CFBE cells, YFP halide quenching; stimulated with forskolin plus potentiator P3; % fluorescence drop versus neutral controls; activity (quench increase), % at 7.58 µM; 350,000 tested, 0.36% active; AID 720511;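 active = mean added fluorescence quench of at least 8% versus neutral control, with both replicates also reaching 8%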;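 also: cells transiently co-express mutant CFTR-F508del with the halide-sensitive YFP; corrector assay measuring rescue of mutant channel to the surface after 24 h compound exposure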
MC4R antag cAMP: antagonists of human melanocortin 4 receptor (MC4R). MC4R-expressing cells, MTII-stimulated cAMP, LANCE TR-FRET. P32245. inhibition, % at 6.5 µM. 360,000 tested, 0.48% active;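 active = inhibition above its plate's cutoff, the mean of tested wells on that plate plus 3 SD, cut at about 29% in these data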;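 also: 0% = Melanotan II alone and 100% = Melanotan II plus saturating MCL0020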
Target sequence (P32245 whole entry, looked up): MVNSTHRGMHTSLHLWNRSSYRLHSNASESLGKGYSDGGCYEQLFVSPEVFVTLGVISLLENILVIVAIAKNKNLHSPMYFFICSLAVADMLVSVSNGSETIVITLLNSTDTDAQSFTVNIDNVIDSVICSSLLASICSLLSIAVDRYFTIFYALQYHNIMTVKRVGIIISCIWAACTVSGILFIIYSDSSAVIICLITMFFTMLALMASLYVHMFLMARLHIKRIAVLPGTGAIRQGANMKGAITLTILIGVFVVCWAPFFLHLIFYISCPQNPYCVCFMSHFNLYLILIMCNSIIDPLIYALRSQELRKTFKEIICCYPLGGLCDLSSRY
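Assay system: U2OS-MC4R stable cell line; Also added: Melanotan II; Technique: Eu-cAMP/anti-cAMP TR-FRET, emission 671 nm; Times: 30-min compound, 1-h challenge, 1-h detection, room temperature.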
MC4R barr agon: human MC4R agonism via beta-arrestin; P32245; U2OS MC4R beta-arrestin complementation, luminescence; percent of melanotan II response, DMSO zero; activation, % at 8.9 µM; 360,000 tested, 0.98% active; AID 540308;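 active = activation above a per-plate cutoff, the mean activation of sample wells on that plate plus 3 SD, cut at about 8% in these data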
SMARCA2 act: activators of SMARCA2 function; AID 652017; MG213 cells, MMTV-luciferase reporter, dexamethasone, overnight; 370,000 tested, 1% active; activation, % at 9.1 µM; in the data active = activation above about 7.8%;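 also: 0% = vehicle wells and 100% = reference activator wells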
U2OS cAMP counter: nonselective cAMP signaling inhibitor, MC4R antagonist counter-screen. parental U2OS, forskolin cAMP, LANCE TR-FRET. 1,600 tested, 26% active. inhibition, % at 6.5 µM. AID 602193. shares compounds with MC4R antag cAMP;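 active = mean inhibition over triplicates above the low-control well mean plus 3 SD, set per campaign, cut at about 13% in these data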;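 also: signal is single emission at 671 nm which falls as cellular cAMP rises; 0% = forskolin-stimulated wells and 100% = buffer without forskolin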
MC4R antag conf: human MC4R cAMP antagonism confirmation; shares compounds with MC4R antag cAMP; 1,600 tested, 27% active; MC4R-expressing cells, MTII-stimulated cAMP, TR-FRET; inhibition, % at 6.5 µM; in the data active = inhibition above about 29%;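 also: 0% = agonist stimulated wells alone and 100% = agonist stimulated wells plus saturating reference antagonist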
* hit, by the source's call.

Cc1ccc(S(=O)(=O)N(C)C[C@H]2OCCCC[C@@H](C)Oc3ccc(NC(=O)NC(C)C)cc3C(=O)N([C@H](C)CO)C[C@H]2C)cc1 was read as CFTR F508del cor -4.
For N#CC(Cc1ccc(OC(F)F)cc1)c1nc2ccccc2[nH]1 (configuration not stated) the results were MC4R antag cAMP 10, MC4R barr agon -1 and SMARCA2 act 2.
For CC(C)NC(=O)N1CC[C@@H]2[C@@H](CO)N(C)c3ccc(Br)cc3[C@@H]21 the results were CFTR F508del cor 1.
Screening COc1ccccc1C#Cc1ccc2c(c1)[C@H]1[C@H](CCN1S(=O)(=O)c1ccc(C)cc1)[C@H](CO)N2 returned CFTR F508del cor 0.
O=C(O)c1cc(-c2ccc3c(c2)OCO3)nc2ccc(Br)cc12 was read as CFTR F508del cor -4, MC4R antag cAMP 37*, MC4R barr agon -2, SMARCA2 act 4, U2OS cAMP counter 12 and MC4R antag conf 30*.
COC(=O)CSc1nnc(-c2ccc(NS(=O)(=O)c3ccccc3)cc2)o1 was read as MC4R antag cAMP 68*, MC4R barr agon 0, SMARCA2 act -1, U2OS cAMP counter 12 and MC4R antag conf 37*.
`Fc1ccc(NC(=S)Nc2ccc3nccnc3c2)cc1` gave CFTR F508del cor -3, MC4R antag cAMP 36*, MC4R barr agon 2, SMARCA2 act 1, U2OS cAMP counter -2 and MC4R antag conf -1.
Screening CN(C)CCOc1ncnc2c1oc1ccccc12 returned MC4R antag cAMP 7, MC4R barr agon 0 and SMARCA2 act -1.
`O=C(Nc1nccs1)c1cc2cc(Cl)ccc2oc1=O` gave CFTR F508del cor 3, MC4R antag cAMP 33*, MC4R barr agon 2, SMARCA2 act -4, U2OS cAMP counter 0 and MC4R antag conf 1.
CO[C@H]1CN(C)C(=O)c2cc(NC(=O)NC(C)C)ccc2OC[C@H](C)NC[C@@H]1C was read as CFTR F508del cor 3.
Screening C[C@H]1CN([C@@H](C)CO)C(=O)c2ccccc2-c2ccccc2CO[C@H]1CN(C)C(=O)c1cc(Cl)cc(Cl)c1 returned CFTR F508del cor 0.
Screening COC(=O)C(Cc1ccc(O)cc1)NC(=O)C1CCN(S(=O)(=O)c2ccc(C)cc2)CC1 (configuration not stated) returned CFTR F508del cor 0, MC4R antag cAMP 30*, MC4R barr agon -1, SMARCA2 act -3, U2OS cAMP counter 18* and MC4R antag conf 31*.
CCOC(=O)C1=C(O)/C(=C/c2ccc(OCC(=O)O)c(OCC)c2)SC1=Nc1ccc(C)cc1 was read as CFTR F508del cor 0, MC4R antag cAMP 29*, MC4R barr agon 0, SMARCA2 act 3, U2OS cAMP counter -6 and MC4R antag conf -2.
`COc1ccccc1N1CCN(S(=O)(=O)c2ccc(-n3cnnn3)cc2)CC1` gave CFTR F508del cor -2, MC4R antag cAMP -3, MC4R barr agon -1 and SMARCA2 act -2.
`Cc1ccc(NC(=O)Cc2ccc(-c3ccccc3)cc2)nc1` gave CFTR F508del cor -1, MC4R antag cAMP 2, MC4R barr agon -3 and SMARCA2 act 0.
CCc1ccc(-c2nc3ccc(Br)cc3c(C(=O)O)c2C)s1 was read as CFTR F508del cor -2, MC4R antag cAMP 133*, MC4R barr agon -1, SMARCA2 act -2, U2OS cAMP counter 102* and MC4R antag conf 182*.
CCOC(=O)CNC(=S)N(CCCN1CCCCCC1)Cc1cccs1 was read as MC4R antag cAMP 34*, MC4R barr agon 0, SMARCA2 act 2, U2OS cAMP counter 1 and MC4R antag conf 0.
For O=C(Nc1ccccc1Cl)c1cc(C2CCCCN2C(=O)c2ccccc2)on1 (configuration not stated) the results were CFTR F508del cor 1, MC4R antag cAMP 35*, MC4R barr agon 2, SMARCA2 act -2, U2OS cAMP counter -14 and MC4R antag conf -33.
